Reference: ChEMBL document CHEMBL3596101, “The Mechanism of Ca(2+) Movement in the Involvement of Baicalein-Induced Cytotoxicity in ZR-75-1 Human Breast Cancer Cells” (J Nat Prod, 2015)
The source made the active and inactive calls. The rule behind the calls is not given here.

Key:
ZR-75-1 [1] = assay: Induction of apoptosis in human ZR-75-1 cells assessed as early apoptotic cells at 40 uM after 24 hrs by annexin V-FITC/propidium iodide staining-based flow cytometric analysis (reference value: 6.84%); type: functional
Method in brief: (§1)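 ZR-75-1 cells exposed to 20–40 μM compound for 24 h, with 5 μM BAPTA-AM or NAC added first where indicated. Cells stained with Alexa Fluor 488 annexin V/PI for 15 min, at least 20000 cells analysed by flow cytometry (488 nm excitation, 530/575 nm filters). Early = annexin V+/PI−, late = annexin V+/PI+. Three independent biological replicates.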

ZR-75-1 [2] = assay: Induction of cell death in human ZR-75-1 cells at 20 to 50 uM after 24 hrs by WST-1 assay in presence of antioxidant N-Acetylcysteine; type: functional, cell-based
Method in brief: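 WST-1 viability assay in ZR-75-1 cells: 5 μM NAC added, then 20–50 μM compound in NAC-containing medium for 24 h. A450 read after 30 min WST-1 incubation and expressed as % of control. Mean ± SEM of three experiments.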

ZR-75-1 [3] = assay: Induction of reactive oxygen species production in human ZR-75-1 cells at 30 uM after 24 hrs by DCFH-DA probe-based flow cytometric analysis (reference value: 3.623%); type: functional
Method in brief: (§2)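 ZR-75-1 cells treated with 20–40 μM compound for 24 h, with 5 μM BAPTA-AM added first where indicated. Cells suspended at 1 × 10^6/mL, loaded with 10 μM DCFH-DA for 30 min at 37 °C. DCF read by flow cytometry (488 nm excitation, 530/30 nm filter, 10000 cells). % H2O2-positive (M1) after subtracting the baseline without probe. Three experiments.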

ZR-75-1 [4] = assay: Increase in intracellular Ca2+ level in human ZR-75-1 cells at 50 uM treated for 25 secs by fura-2-AM dye-based spectrofluorophotometric analysis in presence of Ca2+ containing medium (reference value: 50 +/- 3 nM); type: functional; details: in the assay text read “40 uM treated” for “50 uM treated”
Method in brief: (§3)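 Fura-2-loaded ZR-75-1 cells (0.5 million per 1 mL, stirred, 25 °C) in Ca2+-containing or Ca2+-free medium. Compound added at 25 s. 340/380 nm excitation, 510 nm emission at 1 s intervals, calibrated to nM. Concentration-response from baseline-subtracted area under curve (25–250 s) as % of 50 μM response in Ca2+ medium. EC50 from Hill fit. Three experiments.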

ZR-75-1 [5] = assay: Induction of apoptosis in human ZR-75-1 cells assessed as activation of caspase-3 at 20 to 40 uM preincubated for 24 hrs followed by Ca2+ chelator BAPTA-AM addition by Western immunoblot analysis; type: functional, cell-based
Method in brief: (§4)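 Confluent ZR-75-1 cells (3 × 10^6/dish) treated with 20, 30 or 40 μM compound for 24 h. Where used, 5 μM BAPTA-AM or 5 μM NAC was added before the compound. About 50 μg lysate protein run on 10% SDS-PAGE, transferred to PVDF, probed for cleaved caspase-9/-3 and β-actin, chemiluminescence. Densitometry normalized to β-actin. Three experiments.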

ZR-75-1 [6] = assay: Induction of luminal endoplasmic reticulum Ca2+ increases in human ZR-75-1 cells assessed as ratio of Ca2+ level at 40 uM by Mag-fura-2 dye-based fluorescence assay (reference value: 0.67 +/- 0.02); type: functional
Method in brief: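 ZR-75-1 cells loaded with 2 μM Mag-fura-2-AM for 45 min at 37 °C, permeabilized 2 min with […] digitonin in high-K+ intracellular buffer (pH 7.2). Perfused with 0.2 mM Mg-ATP, free Ca2+ clamped at 170 nM. Ratio calibrated with ionomycin plus Ca2+ or EGTA, Kd 53 μM. Control versus 40 μM compound.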

ZR-75-1 [7] = assay: Induction of apoptosis in human ZR-75-1 cells assessed as early apoptotic cells at 20 uM after 24 hrs by annexin V-FITC/propidium iodide staining-based flow cytometric analysis (reference value: 6.84%); type: functional; method in brief: as §1
ZR-75-1 [8] = assay: Increase in intracellular Ca2+ level in human ZR-75-1 cells at 40 uM treated for 90 secs post PLC inhibitor U73122 and ATP addition by fura-2-AM dye-based spectrofluorophotometric analysis in presence of Ca2+ free medium; type: functional, cell-based
Method in brief: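 Performed in Ca2+-free medium with fura-2-loaded ZR-75-1 cells. Response expressed relative to 40 μM compound alone (100%). Three experiments.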

ZR-75-1 [9] = assay: Induction of apoptosis in human ZR-75-1 cells assessed as activation of caspase-9 at 20 to 40 uM preincubated for 24 hrs followed by Ca2+ chelator BAPTA-AM addition by Western immunoblot analysis; type: functional, cell-based; method in brief: as §4
ZR-75-1 [10] = assay: Induction of reactive oxygen species production in human ZR-75-1 cells after 24 hrs by DCFH-DA probe-based flow cytometric analysis; type: functional, cell-based; method in brief: as §2
ZR-75-1 [11] = assay: Increase in intracellular Ca2+ level in human ZR-75-1 cells at 40 uM measured every 150 secs by fura-2-AM dye-based spectrofluorophotometric analysis in presence of Ca2+ free medium with PKC inhibitor GF109203X; type: functional, cell-based
Method in brief: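 In Ca2+-free medium, GF109203X (2 μM) was added 1 min before 40 μM compound to fura-2-loaded ZR-75-1 cells in a 25 °C cuvette. Response = net area under curve as % of compound alone. Three experiments.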

ZR-75-1 [12] = assay: Induction of apoptosis in human ZR-75-1 cells at 20 to 40 uM preincubated for 24 hrs followed by antioxidant N-Acetylcysteine addition by annexin V-FITC/propidium iodide staining-based flow cytometric analysis; type: functional, cell-based; method in brief: as §1
ZR-75-1 [13] = assay: Inhibition of endoplasmic reticulum Ca2+ pump inhibitor thapsigargin-induced intracellular Ca2+ increase in human ZR-75-1 cells at 40 uM pretreated with compound followed by thapsigargin induction in presence of Ca2+ free medium; type: functional, cell-based
Method in brief: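 ZR-75-1 cells loaded with 2 μM fura-2-AM for 30 min at 25 °C, then suspended in Ca2+-free medium (pH 7.4; 0.3 mM EGTA, 3 mM MgCl2). Stirred cuvette at 25 °C. Thapsigargin (1 μM) or BHQ (50 μM) given before or after 40 μM compound. Excitation 340/380 nm, emission 510 nm, read at 1 s intervals. [Ca2+]i calibrated with Triton X-100/CaCl2 then EGTA.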

ZR-75-1 [14] = assay: Induction of apoptosis in human ZR-75-1 cells assessed as late apoptotic cells at 30 uM after 24 hrs by annexin V-FITC/propidium iodide staining-based flow cytometric analysis (reference value: 2.53%); type: functional; method in brief: as §1
ZR-75-1 [15] = assay: Induction of apoptosis in human ZR-75-1 cells assessed as increase in cleaved caspase-9 level at 20 to 40 uM after 24 hrs by Western immunoblot analysis; type: functional, cell-based; method in brief: as §4
ZR-75-1 [16] = assay: Increase in intracellular Ca2+ level in human ZR-75-1 cells treated for 25 secs by fura-2-AM dye-based spectrofluorophotometric analysis in presence of Ca2+-free medium; type: functional, cell-based; method in brief: as §3
ZR-75-1 [17] = assay: Increase in intracellular Ca2+ level in human ZR-75-1 cells at 40 uM treated for 25 secs by fura-2-AM dye-based spectrofluorophotometric analysis in presence of Ca2+ containing medium (reference value: 50 +/- 3 nM); type: functional; method in brief: as §3
ZR-75-1 [18] = assay: Increase in intracellular Ca2+ level in human ZR-75-1 cells treated for 25 secs by fura-2-AM dye-based spectrofluorophotometric analysis in presence of Ca2+ containing medium; type: functional, cell-based; method in brief: as §3
ZR-75-1 [19] = assay: Induction of apoptosis in human ZR-75-1 cells at 20 to 40 uM after 24 hrs by annexin V-FITC/propidium iodide staining-based flow cytometric analysis in presence of Ca2+ chelator BAPTA-AM; type: functional, cell-based; method in brief: as §1
ZR-75-1 [20] = assay: Induction of apoptosis in human ZR-75-1 cells assessed as activation of caspase-3 at 20 to 40 uM preincubated for 24 hrs followed by antioxidant N-Acetylcysteine addition by Western immunoblot analysis; type: functional, cell-based; method in brief: as §4

- EC50 (ZR-75-1 [16]): 35 µM
- EC50 (ZR-75-1 [18]): 25 µM
Compound: O=c1cc(-c2ccccc2)oc2cc(O)c(O)c(O)c12 [BAICALEIN]
- Activity (ZR-75-1 [1]): 55.96%
- Activity (ZR-75-1 [2]): inactive
- Activity (ZR-75-1 [3]): 32.663%
- Activity (ZR-75-1 [4]): 220 nM
- Activity (ZR-75-1 [5]): inactive
- Ratio (ZR-75-1 [6]): 0.875
- Activity (ZR-75-1 [7]): 22.71%
- Activity (ZR-75-1 [8]): inactive
- Activity (ZR-75-1 [9]): inactive
- Activity (ZR-75-1 [10]): Dose-dependent effect
- Activity (ZR-75-1 [11]): inactive
- Activity (ZR-75-1 [12]): inactive
- inhibition (ZR-75-1 [13]): Active
- Activity (ZR-75-1 [14]): 1.96%
- Activity (ZR-75-1 [15]): Active
- Activity (ZR-75-1 [17]): 220 nM
- Activity (ZR-75-1 [18]): Dose-dependent effect
- Activity (ZR-75-1 [19]): inactive
- Activity (ZR-75-1 [20]): inactive
